ROMK primary: human ROMK K+ channel modulation, primary screen; P48048; Tet-inducible ROMK, thallium flux fluorescence; actives lie on both sides; B-score at 10 µM; 2% of 130,000 active;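 active means signal ratio slope over the read window, or its plate-corrected B-score, at least 3 SD from the plate mean, either direction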;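 further: B-score of the F/F0 ratio slope over 7 to 12 s after thallium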
Target sequence (P48048 whole entry, looked up): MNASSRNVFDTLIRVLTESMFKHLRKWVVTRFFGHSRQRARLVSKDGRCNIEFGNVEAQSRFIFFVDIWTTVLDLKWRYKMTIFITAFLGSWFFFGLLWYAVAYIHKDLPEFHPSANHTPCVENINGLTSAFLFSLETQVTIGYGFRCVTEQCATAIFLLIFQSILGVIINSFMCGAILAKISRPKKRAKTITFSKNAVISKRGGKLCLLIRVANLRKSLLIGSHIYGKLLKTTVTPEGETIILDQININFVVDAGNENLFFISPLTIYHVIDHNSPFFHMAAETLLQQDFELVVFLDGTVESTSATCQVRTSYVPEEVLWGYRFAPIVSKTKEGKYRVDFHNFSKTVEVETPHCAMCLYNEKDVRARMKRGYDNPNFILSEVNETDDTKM
Cl transport mod: modulates chloride dependent transport by human KCC2 | B-score of Tl+ flux slope (higher = more flux/activation; lower = inhibition) at 10 µM | AID 1456 | 2.2% of 190,000 active | KCC2 cells, thallium flux FluoZin-2 fluorescence;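 active means thallium flux slope and its plate-corrected score both differing from the plate sample mean at a set confidence after two filtering rounds, in either direction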;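 further: slope of fluorescence scaled to starting intensity during 10 to 20 s after thallium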
WT yeast gro inh: growth inhibition of WT yeast, mitochondrial fusion screen. mitochondrial fusion phenotypic screen, WT strain. inhibition, % at 10 µM. 2.1% of 190,000 active; in the data active means inhibition above about 58%; tested in S. cerevisiae
RBBP9 inhibitor: inhibitors of human serine hydrolase RBBP9; recombinant RBBP9, FP-Rh probe fluorescence polarization; inhibition, % at 7.94 µM; 0.2% of 220,000 active; AID 1515;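 active means inhibition above the campaign mean of all tested compounds plus 3 SD, cut at about 14% in these data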;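 further: plate controls were DMSO wells with RBBP9 for no effect and wells lacking RBBP9 protein for full effect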
Target sequence (O75884 whole entry, looked up): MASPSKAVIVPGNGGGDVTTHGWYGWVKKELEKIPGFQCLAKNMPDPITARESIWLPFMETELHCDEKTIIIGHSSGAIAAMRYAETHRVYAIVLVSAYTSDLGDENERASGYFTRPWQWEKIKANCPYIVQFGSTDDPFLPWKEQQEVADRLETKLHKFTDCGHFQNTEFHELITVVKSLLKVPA
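Measured by – fluorescence polarization · Test system – RBBP9 protein · Input – 2.5 µM RBBP9 dispensing solution, before mixing · Measure – percent inhibition from mP, scaled between DMSO and no-protein wells · Benchmarks – DMSO-treated enzyme wells and wells lacking RBBP9 · Times – preincubation 30 min plus labeling 45 min at 25 °C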
p47phox inh: blocks human p47phox regulatory protein of NADPH oxidases. 0.53% of 220,000 active. p47phox/p22phox peptide binding, fluorescence polarization, 2 h. P14598. AID 1274. inhibition, % at 24.7 µM;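 active means inhibition above about 30%, limit read from the data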;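 further: 0% = p47phox with labelled peptide and 100% = labelled peptide alone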
14-3-3 Bad PPI: disrupts binding of bovine 14-3-3 zeta to phospho-Bad peptide | TR-FRET 14-3-3zeta/Dy647-pBad peptide displacement, 1 h | inhibition, % at 21.7 µM | 0.71% of 220,000 active | AID 781;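 active means inhibition above about 70%, limit read from the data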;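 further: 0% = full 14-3-3 plus peptide FRET controls and 100% = background without 14-3-3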
* hit, by the source's call; . = no result shown; [ ] = another dose, or the depositor's remark. Most compounds without a hit are left out; they make up all but 5.8% or so of the library.

SMILES	ROMK primary	Cl transport mod	WT yeast gro inh	RBBP9 inhibitor	p47phox inh	14-3-3 Bad PPI
Cc1cc(C(N)=O)nn1-c1c(Cl)cc(Cl)cc1Cl	.	-0.0422	.	3.0	-8.0	6.5
O=C(O)C1CCCCC1C(=O)NCc1cn2ccccc2n1 (centres undefined)	.	.	7.9	-7.2	36.5*	-0.1
Cc1nn(C(=O)c2nn(C)cc2[N+](=O)[O-])c(C)c1Br	0.1	0.381	-11.8	-2.1	-9.8	-15.7
O=c1c(/C=N/N2CCOCC2)c(C(F)(F)F)[nH]n1-c1ccccc1	1.08	1.11	-14.2	-3.1	-6.2	-4.8
CCc1nnc(NC(=O)CCC(=O)N2CCN(C3CCCCC3)CC2)s1	0.634	0.099	-12.3	-5.0	-12.9	6.2
O=C(CN1C(=O)c2ccccc2C1=O)N1CCCCC1	.	1.6	-19.2	-3.0	-10.2	7.3
Cc1ccc(C(=O)OCCc2c(C)[nH]n(-c3ccccc3)c2=O)cc1	.	.	8.6	-4.6	101.8*	-7.8
O=C(NC(=S)Nc1cccc(C(F)(F)F)c1)c1csnn1	8.78*	59.5*	39.0	-3.4	-10.5	-9.2
Cc1ccc(-c2c3c([nH]c(=S)c2C#N)CCCC3)o1	.	24.4*	2.5	-7.0	-72.8	7.1
CCCCCOCC1CC(C/C(C)=N/NC(N)=S)C(=O)O1 (centres undefined)	-0.444	0.793	18.9	2.9	4.7	7.5
Cc1cc(N/N=C/c2ccc(Cl)cc2)nc(NCc2ccccc2)n1	.	0.64	96.3	-5.2	-16.6	-2.7
O=C(c1cc(-c2ccncc2)nc2ccc(Cl)cc12)N1CCN(Cc2ccc3c(c2)OCO3)CC1	-1.17	-0.311	16.6	3.0	47.8*	-3.9
CN(C)c1cc[n+](CC(=O)Nc2ccc(Oc3ccccc3)cc2)cc1	-0.602	-0.0415	76.0*	-6.6	5.0	-6.2
CCCNC(=O)CCc1c(C)nc2nc(C)nn2c1C	.	0.12	-5.0	-0.1	-1.2	-9.0
CSc1ccccc1NC(=O)CSCc1ccc(C)cc1	.	-3.86*	8.3	3.9	-3.8	-3.8
COc1cc2c(cc1OC)-c1cc(NCc3ccccn3)nc(=O)n1CC2	.	0.284	15.8	0.9	7.1	90.5*[fluorescence artefact?]
Cn1nc(-c2ccccc2)c(CSc2ccccc2Cl)c1Cl	0.0794	-0.0729	45.0	-5.0	34.2*	8.8
Cc1cn2c(N)c(/C=C3\C=Nc4ccccc43)c(=O)nc2s1	.	-0.586	.	1.6	-43.3	39.6
CSc1[nH]c(=O)c(C(=O)O)cc1C#N	.	0.313	11.5	-0.8	-10.0	70.6*
N#Cc1ccc(NC(=O)COC(=O)CSc2nnc(-c3ccc(Cl)cc3)o2)cc1	.	-0.913	-11.3	-7.6	-13.8	-5.1
CC(=O)Nc1ccc(-c2csc(NCc3ccccc3)n2)cc1	0.0576	0.215	-1.1	-6.2	-14.2	-12.9
O=C(Nc1nnc(-c2ccccc2Cl)o1)c1nc2ccccc2s1	.	.	13.7	-2.3	-21.5	-5.9
COc1cc2[nH]c(=O)n(CCC(=O)N3CCC(N4CCCCC4)CC3)c(=O)c2cc1OC	0.411	1.3	71.1*	-10.2	-11.2	5.1
Cc1[nH]n(-c2cccc3ccccc23)c(=O)c1/C=N/c1sc2c(c1C#N)CCC2	0.0208	26.2*	-3.9	-2.3	-6.0	7.7
Cc1cc2c(C)nc(N/N=C/c3ccc(F)cc3)nc2o1	1.85	-1.02	6.5	-5.8	-11.5	-3.5
SMILES	ROMK primary	Cl transport mod	WT yeast gro inh	RBBP9 inhibitor	p47phox inh	14-3-3 Bad PPI
CC(C)=CCC(C)(C)/C=N/NC(N)=O	.	0.674	.	-8.5	-6.9	0.0
N#C/C(=C\Nc1ccc2cn[nH]c2c1)c1nc(-c2ccc(Cl)cc2)cs1	-1.38	0.371	-24.3	-0.6	-145.3	91.2*
Cc1nc(N2CCCCC2C)c2c(C)c(C(=O)Nc3ccccc3C(F)(F)F)sc2n1 (centres undefined)	-0.104	-1.04	75.3*	1.6	6.3	0.0
Cc1cnn(C(=S)NCCc2ccccc2)c1	.	0.33	5.4	-4.0	-1.6	-3.1
O=[N+]([O-])c1cccc(CSc2nnc(Cc3ccccc3)n2-c2ccc(F)cc2)c1	-1.47	-4.16	29.8	-7.3	-5.0	-11.8
O=C(Nc1nccs1)NC(C(F)(F)F)C(F)(F)F	-0.697	0.0405	8.8	-12.5	5.3	50.9
O=S(=O)(Nc1nc2ccccc2nc1NCc1ccco1)c1ccc(Cl)cc1	.	-1.02	58.4*	7.2	-16.1	8.9
Cc1sc2c(c1C)c(=O)n(-c1ccc(F)cc1)c(=O)n2CC(=O)NCc1ccco1	.	.	-9.8	-0.9	-15.3	11.8
S=c1[nH]nc(-c2cccc(Cl)c2)n1/N=C/c1ccc(-c2ccccc2Br)o1	.	0.675	.	-3.0	-16.5	17.0
CC(C)CN1C(=O)/C(=C/c2cccs2)NC1=S	.	39.7*	-3.4	-5.0	-13.1	-6.3
O=C(OCc1ccccc1)c1cccc(-c2nnn(Cc3ccccc3)n2)c1	.	0.879	.	-11.2	3.5	5.9
CCc1ccc2c(c1)C1(SC(NC(C)=O)=NN1C(C)=O)C(=O)N2CC (centres undefined)	0.418	-0.0951	-13.5	-3.4	-4.0	-3.0
Cc1ccc(C)c(N2CCN(C(=S)Nc3ccc4nc(N5CCN(C)CC5)cc(C)c4c3)CC2)c1	2.16	0.708	71.8*	-2.8	15.2	10.5
CC(/C=N/Nc1nc2ccccc2[nH]1)=C\c1ccccc1	.	0.0834	89.6*	2.4	-5.8	-7.5
CO[C@@]1(NC(=O)Cc2cccs2)C(=O)N2C(C(=O)O)=C(COC(N)=O)CS[C@@H]21	.	-0.527	-4.3	-0.1	-11.3	73.4*
CC(C)n1c(Nc2ccccc2)nc2ccccc21	-3.18*	0.437	52.5	5.2	-8.7	-2.0
Cn1c(NCCCO)nc2c(c1=O)C1(CCCCC1)Cc1ccccc1-2	-1.04	-0.115	60.4*	-4.1	-14.8	-3.7
CCOc1ccc(S(=O)(=O)Nc2cccc(Cl)c2)cc1	.	-0.58	.	-8.8	.	.
CCC(C(=O)Nc1cccc(C(=O)O)c1)c1ccccc1 (centres undefined)	-0.0441	-0.455	-16.2	-7.9	-6.3	-1.8
CCN1CCN(CCNC(=O)c2ccc(/C=C3/Sc4ccccc4N(Cc4cccc(Cl)c4)C3=O)cc2)CC1	-1.27	-0.357	98.1*	-13.9	71.6*	58.0
CC(C)CCn1c(=O)c2ccccc2c2ccccc2c1=O	-0.169	.	59.2*	4.1	-8.9	11.5
C#CCOCCOCCOCCNc1nc(N2CCN(C(=O)Cn3cc(CC(C)O)nn3)CC2)nc(N2CCN(C(=O)[C@H](C)n3cc(CCCN=C(N)N)nn3)CC2)n1 (some centres undefined)	2.54	0.714	-7.6	-4.6	-3.4	83.6*
Cc1cccc(N2CC(O)(c3cccs3)[N+]3=C2CCCCC3)c1 (centres undefined)	-0.672	0.279	1.3	-8.6	-11.8	82.8*
CSc1nsc2nc(=O)c(/C=C3\C=Nc4ccccc43)c(N)n12	2.07*	-3.13*	9.7	3.9	-10.2	-9.3
CCN1C(=O)/C(=C2\SC(=S)N(NC(=O)c3ccccc3O)C2=O)c2ccccc21	.	-3.01	.	4.6	-5.0	-1.6

Screening results as filed in PubChem.
